Test results taken from ChEMBL document CHEMBL4393701, “Appendix A. dithioloquinolinethiones as new potential multitargeted antibacterial and antifungal agents: Synthesis, biological evaluation and molecular docking studies” (2019).
≈ marks a conversion by molar mass, not a printed value.

Legend:
Bacillus cereus [1] = test: Antibacterial activity against Bacillus cereus clinical isolate after 24 hrs by iodonitrotetrazolium chloride dye based microdilution assay; format: functional
Outline: (§1)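 Fresh overnight cultures adjusted spectrophotometrically to 1×10^5 CFU/mL, giving 1.0×10^4 CFU per well in tryptic soy broth. Compounds were dissolved in 5% DMSO and tested at 0.001-1.0 mg/ml by serial dilution; 5% DMSO was the negative control. After 24 h at 37 °C, 0.2 mg/mL INT solution was added for 30 min at 37 °C and OD read at 655 nm. MIC is the lowest concentration giving significant growth inhibition versus the positive control. Duplicates, repeated three times.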

Bacillus cereus [2] = test: Bactericidal activity against Bacillus cereus clinical isolate incubated for 24 hrs followed by re-plating on tryptic soy broth; format: functional
Outline: (§2)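 Bacteria were grown in tryptic soy broth, 1.0×10^4 CFU per well, with compounds in 5% DMSO at 0.001-1.0 mg/ml for 24 h at 37 °C. Then 10 µL was subcultured into fresh TSB. MBC is the lowest concentration showing no growth after subculture, taken as 99.5% kill of the original inoculum. Duplicates, repeated three times.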

Micrococcus flavus [3] = test: Antibacterial activity against Micrococcus flavus ATCC 10240 after 24 hrs by iodonitrotetrazolium chloride dye based microdilution method; format: functional; details: ATCC 10240, 24 h; outline: as §1
Micrococcus flavus [4] = test: Bactericidal activity against Micrococcus flavus ATCC 10240 incubated for 24 hrs followed by re-plating on tryptic soy broth; format: functional; details: ATCC 10240, 24 h; outline: as §2
Staphylococcus aureus [5] = test: Antibacterial activity against Staphylococcus aureus ATCC 6538 after 24 hrs by iodonitrotetrazolium chloride dye based microdilution method; format: functional; details: ATCC 6538, 24 h; outline: as §1
Staphylococcus aureus [6] = test: Bactericidal activity against Staphylococcus aureus ATCC 6538 incubated for 24 hrs followed by re-plating on tryptic soy broth; format: functional; details: ATCC 6538, 24 h; outline: as §2
Listeria monocytogenes [7] = test: Antibacterial activity against Listeria monocytogenes NCTC 7973 after 24 hrs by iodonitrotetrazolium chloride dye based microdilution method; format: functional; details: NCTC 7973, 24 h; outline: as §1
Listeria monocytogenes [8] = test: Bactericidal activity against Listeria monocytogenes NCTC 7973 incubated for 24 hrs followed by re-plating on tryptic soy broth; format: functional; details: NCTC 7973, 24 h; outline: as §2
Enterobacter cloacae [9] = test: Antibacterial activity against Enterobacter cloacae clinical isolate after 24 hrs by iodonitrotetrazolium chloride dye based microdilution method; format: functional; outline: as §1
Enterobacter cloacae [10] = test: Bactericidal activity against Enterobacter cloacae incubated for 24 hrs followed by re-plating on tryptic soy broth; format: functional; outline: as §2
Pseudomonas aeruginosa [11] = test: Antibacterial activity against Pseudomonas aeruginosa ATCC 27853 after 24 hrs by iodonitrotetrazolium chloride dye based microdilution method; format: functional; details: ATCC 27853, 24 h; outline: as §1
Pseudomonas aeruginosa [12] = test: Bactericidal activity against Pseudomonas aeruginosa ATCC 27853 incubated for 24 hrs followed by re-plating on tryptic soy broth; format: functional; details: ATCC 27853, 24 h; outline: as §2
Salmonella typhimurium [13] = test: Antibacterial activity against Salmonella typhimurium ATCC 13311 after 24 hrs by iodonitrotetrazolium chloride dye based microdilution method; format: functional, Salmonella enterica subsp. enterica serovar Typhimurium; details: Salmonella enterica, ATCC 13311, 24 h; outline: as §1
Salmonella typhimurium [14] = test: Bactericidal activity against Salmonella typhimurium ATCC 13311 incubated for 24 hrs followed by re-plating on tryptic soy broth; format: functional, Salmonella enterica subsp. enterica serovar Typhimurium; details: Salmonella enterica, ATCC 13311, 24 h; outline: as §2
Escherichia coli [15] = test: Antibacterial activity against Escherichia coli ATCC 35210 after 24 hrs by iodonitrotetrazolium chloride dye based microdilution method; format: functional; details: ATCC 35210, 24 h; outline: as §1
Escherichia coli [16] = test: Bactericidal activity against Escherichia coli ATCC 35210 incubated for 24 hrs followed by re-plating on tryptic soy broth; format: functional; details: ATCC 35210, 24 h; outline: as §2
Aspergillus fumigatus [17] = test: Antifungal activity against Aspergillus fumigatus ATCC 1022 after 72 hrs by microdilution technique; format: functional; details: ATCC 1022, 72 h
Outline: (§3)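 Spores were washed off malt agar with 0.85% saline containing 0.1% Tween 80 and adjusted to about 1.0×10^5 per well. Compounds in 5% DMSO were serially diluted (0.001-1.0 mg/ml) in malt broth with inoculum. Plates were shaken at 160 rpm for 72 h at 28 °C. MIC is the lowest concentration without visible growth under a binocular microscope. Three independent experiments in duplicate.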

Aspergillus fumigatus [18] = test: Fungicidal activity against Aspergillus fumigatus ATCC 1022 incubated for 72 hrs followed by sub-culturing on broth malt medium and measured after 72 hrs; format: functional; details: ATCC 1022, 72 h
Outline: (§4)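 After 72 h exposure in malt broth, 2 µL from test wells was subcultured into wells holding 100 µL broth and incubated a further 72 h at 28 °C. MFC is the lowest concentration with no visible growth, taken as 99.5% kill of the original inoculum. Three independent experiments in duplicate.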

Aspergillus versicolor [19] = test: Antifungal activity against Aspergillus versicolor ATCC 11730 after 72 hrs by microdilution method; format: functional; details: ATCC 11730, 72 h; outline: as §3
Aspergillus versicolor [20] = test: Fungicidal activity against Aspergillus versicolor ATCC 11730 incubated for 72 hrs followed by sub-culturing on broth malt medium and measured after 72 hrs; format: functional; details: ATCC 11730, 72 h; outline: as §4
Aspergillus ochraceus [21] = test: Antifungal activity against Aspergillus ochraceus ATCC 12066 after 72 hrs by microdilution technique; format: functional; details: ATCC 12066, 72 h; outline: as §3
Aspergillus ochraceus [22] = test: Fungicidal activity against Aspergillus ochraceus ATCC 12066 incubated for 72 hrs followed by sub-culturing on broth malt medium and measured after 72 hrs; format: functional; details: ATCC 12066, 72 h; outline: as §4
Aspergillus niger [23] = test: Antifungal activity against Aspergillus niger ATCC 6275 after 72 hrs by microdilution technique; format: functional; details: ATCC 6275, 72 h; outline: as §3
Aspergillus niger [24] = test: Fungicidal activity against Aspergillus niger ATCC 6275 incubated for 72 hrs followed by sub-culturing on broth malt medium and measured after 72 hrs; format: functional; details: ATCC 6275, 72 h; outline: as §4
Trichoderma viride [25] = test: Antifungal activity against Trichoderma viride IAM 5061 after 72 hrs by microdilution technique; format: functional; details: IAM 5061, 72 h; outline: as §3
Trichoderma viride [26] = test: Fungicidal activity against Trichoderma viride IAM 5061 incubated for 72 hrs followed by sub-culturing on broth malt medium and measured after 72 hrs; format: functional; details: IAM 5061, 72 h; outline: as §4
Penicillium ochrochloron [27] = test: Antifungal activity against Penicillium ochrochloron ATCC 9112 after 72 hrs by microdilution technique; format: functional; details: ATCC 9112, 72 h; outline: as §3
Penicillium ochrochloron [28] = test: Fungicidal activity against Penicillium ochrochloron ATCC 9112 incubated for 72 hrs followed by sub-culturing on broth malt medium and measured after 72 hrs; format: functional; details: ATCC 9112, 72 h; outline: as §4
[29] = Antifungal activity against Penicillium funiculosum ATCC 36839 after 72 hrs by microdilution technique; format: functional; details: Talaromyces pinophilus, ATCC 36839, 72 h; outline: as §3
[30] = Fungicidal activity against Penicillium funiculosum ATCC 36839 incubated for 72 hrs followed by sub-culturing on broth malt medium and measured after 72 hrs; format: functional; details: Talaromyces pinophilus, ATCC 36839, 72 h; outline: as §4
Penicillium cyclopium [31] = test: Antifungal activity against Penicillium verrucosum var. cyclopium food isolate after 72 hrs by microdilution technique; format: functional; outline: as §3
Penicillium cyclopium [32] = test: Fungicidal activity against Penicillium verrucosum var. cyclopium food isolate incubated for 72 hrs followed by sub-culturing on broth malt medium and measured after 72 hrs; format: functional; outline: as §4

MIC (Bacillus cereus [1])	MIC (Micrococcus flavus [3])	MIC (Staphylococcus aureus [5])	MIC (Listeria monocytogenes [7])	MIC (Enterobacter cloacae [9])	MIC (Pseudomonas aeruginosa [11])	MIC (Salmonella typhimurium [13])	MIC (Escherichia coli [15])	MIC (Aspergillus fumigatus [17])	MIC (Aspergillus versicolor [19])	Structure (SMILES)	MBC (Bacillus cereus [2])	MBC (Micrococcus flavus [4])	MBC (Staphylococcus aureus [6])	MBC (Listeria monocytogenes [8])	MBC (Enterobacter cloacae [10])	MBC (Pseudomonas aeruginosa [12])	MBC (Salmonella typhimurium [14])	MBC (Escherichia coli [16])	MFC (Aspergillus fumigatus [18])	MFC (Aspergillus versicolor [20])	further results
106 µM (≈ 45 µg/mL)	106 µM (≈ 45 µg/mL)	106 µM (≈ 45 µg/mL)	106 µM (≈ 45 µg/mL)	70.7 µM (≈ 30 µg/mL)	70.7 µM (≈ 30 µg/mL)	106 µM (≈ 45 µg/mL)	106 µM (≈ 45 µg/mL)	3.53 ×10⁻² mM	3.53 ×10⁻² mM	CC1(C)c2ssc(=S)c2-c2ccccc2N1C(=O)CSC1=NCCS1	141 µM (≈ 59.9 µg/mL)	141 µM (≈ 59.9 µg/mL)	141 µM (≈ 59.9 µg/mL)	141 µM (≈ 59.9 µg/mL)	141 µM (≈ 59.9 µg/mL)	141 µM (≈ 60 µg/mL)	141 µM (≈ 60 µg/mL)	141 µM (≈ 59.9 µg/mL)	7.06 ×10⁻² mM	7.06 ×10⁻² mM	MIC (Aspergillus ochraceus [21]): 1.88 ×10⁻² mM; MFC (Aspergillus ochraceus [22]): 3.53 ×10⁻² mM; MIC (Aspergillus niger [23]): 3.53 ×10⁻² mM; MFC (Aspergillus niger [24]): 7.06 ×10⁻² mM; MIC (Trichoderma viride [25]): 1.88 ×10⁻² mM; MFC (Trichoderma viride [26]): 3.53 ×10⁻² mM; MIC (Penicillium ochrochloron [27]): 3.53 ×10⁻² mM; MFC (Penicillium ochrochloron [28]): 7.06 ×10⁻² mM; MIC [29]: 3.53 ×10⁻² mM; MFC [30]: 7.06 ×10⁻² mM; MIC (Penicillium cyclopium [31]): 3.53 ×10⁻² mM; MFC (Penicillium cyclopium [32]): 7.06 ×10⁻² mM
12.1 µM (≈ 4.65 µg/mL)	12.1 µM (≈ 4.65 µg/mL)	0.3 µM (≈ 0.115 µg/mL)	0.3 µM (≈ 0.115 µg/mL)	0.3 µM (≈ 0.115 µg/mL)	0.3 µM (≈ 0.115 µg/mL)	0.3 µM (≈ 0.115 µg/mL)	12.1 µM (≈ 4.65 µg/mL)	7.8 ×10⁻² mM	7.8 ×10⁻² mM	Cc1ccc2c(c1)-c1c(ssc1=S)C(C)(C)N2C(=O)c1cccnc1	0.6 µM (≈ 0.231 µg/mL)	0.6 µM (≈ 0.231 µg/mL)	0.6 µM (≈ 0.231 µg/mL)	0.6 µM (≈ 0.231 µg/mL)	0.6 µM (≈ 0.231 µg/mL)	0.6 µM (≈ 0.231 µg/mL)	0.6 µM (≈ 0.231 µg/mL)	0.6 µM (≈ 0.231 µg/mL)	15.6 ×10⁻² mM	15.6 ×10⁻² mM	MIC (Aspergillus ochraceus [21]): 14.6 ×10⁻² mM; MFC (Aspergillus ochraceus [22]): 31.2 ×10⁻² mM; MIC (Aspergillus niger [23]): 1.56 ×10⁻² mM; MFC (Aspergillus niger [24]): 7.8 ×10⁻² mM; MIC (Trichoderma viride [25]): 1.04 ×10⁻² mM; MFC (Trichoderma viride [26]): 2.08 ×10⁻² mM; MIC (Penicillium ochrochloron [27]): 7.8 ×10⁻² mM; MFC (Penicillium ochrochloron [28]): 15.6 ×10⁻² mM; MIC [29]: 15.6 ×10⁻² mM; MFC [30]: 31.2 ×10⁻² mM; MIC (Penicillium cyclopium [31]): 7.8 ×10⁻² mM; MFC (Penicillium cyclopium [32]): 15.6 ×10⁻² mM
